# Screening results deposited in PubChem BioAssay by several laboratories.
# Many of the other results were omitted from the sample, so hits are more common in it than they were.
# GSH bead fluor – compound fluoresces at 488/530 nm on GSH beads | actives 0.25% (n = 190,000) | AID 1776 | GSH beads flow cytometry, compound fluorescence 488/530 nm; hits give high values | fluorescence (KMESF) at 10 µM; in the data active = fluorescence above about 89;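 note: glutathione beads carrying GST-tagged Bcl family fusion proteins plus one bare bead set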
# ABCG2 inh – blocks JC-1 efflux by human ABCG2 transporter | Q9UNQ0 | IgMXP3 cells, flow cytometry | actives 0.1% (n = 190,000) | inhibition, % at 6.6 µM;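 active = inhibition above 80%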
#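 Read-out basis: Efflux inhibition in percent versus controls | Test system: ABCG2 IgMXP3 and barcoded ABCB1 CCRF-Adr cell mix | Quantity: 3 million cells/mL in well | Schedule: 10 min at 25 °C | Control set: Nicardipine as high control, DMSO as low control | Reagent: JC-1 as fluorescent efflux pump substrate | Signal: Flow cytometry of retained JC-1 fluorescence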
# Avidin fluor – avidin bead compound fluorescence profile | actives 0.38% (n = 220,000) | AID 1775 | Avidin beads, compound fluorescence 488/530 nm, flow cytometry; hits give high values | fluorescence (KMESF) at 10 µM; in the data active = fluorescence above about 47
# PKD1 inh – blocks activity of human protein kinase D1. Q15139. PKD1 kinase fluorescence polarization assay. inhibition, % (test concentration not listed). actives 0.056% (n = 200,000)
# ABCB1 block – human ABCB1 inhibition, ABCG2 as counter-screen | P08183 | CCRF-Adr cells, JC-1 efflux, flow cytometry | inhibition, % at 6.6 µM | actives 0.067% (n = 190,000); in the data active = inhibition above about 40%;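 note: higher value means more JC-1 retained so stronger ABCB1 efflux block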
# Target sequence (P08183 whole entry, looked up): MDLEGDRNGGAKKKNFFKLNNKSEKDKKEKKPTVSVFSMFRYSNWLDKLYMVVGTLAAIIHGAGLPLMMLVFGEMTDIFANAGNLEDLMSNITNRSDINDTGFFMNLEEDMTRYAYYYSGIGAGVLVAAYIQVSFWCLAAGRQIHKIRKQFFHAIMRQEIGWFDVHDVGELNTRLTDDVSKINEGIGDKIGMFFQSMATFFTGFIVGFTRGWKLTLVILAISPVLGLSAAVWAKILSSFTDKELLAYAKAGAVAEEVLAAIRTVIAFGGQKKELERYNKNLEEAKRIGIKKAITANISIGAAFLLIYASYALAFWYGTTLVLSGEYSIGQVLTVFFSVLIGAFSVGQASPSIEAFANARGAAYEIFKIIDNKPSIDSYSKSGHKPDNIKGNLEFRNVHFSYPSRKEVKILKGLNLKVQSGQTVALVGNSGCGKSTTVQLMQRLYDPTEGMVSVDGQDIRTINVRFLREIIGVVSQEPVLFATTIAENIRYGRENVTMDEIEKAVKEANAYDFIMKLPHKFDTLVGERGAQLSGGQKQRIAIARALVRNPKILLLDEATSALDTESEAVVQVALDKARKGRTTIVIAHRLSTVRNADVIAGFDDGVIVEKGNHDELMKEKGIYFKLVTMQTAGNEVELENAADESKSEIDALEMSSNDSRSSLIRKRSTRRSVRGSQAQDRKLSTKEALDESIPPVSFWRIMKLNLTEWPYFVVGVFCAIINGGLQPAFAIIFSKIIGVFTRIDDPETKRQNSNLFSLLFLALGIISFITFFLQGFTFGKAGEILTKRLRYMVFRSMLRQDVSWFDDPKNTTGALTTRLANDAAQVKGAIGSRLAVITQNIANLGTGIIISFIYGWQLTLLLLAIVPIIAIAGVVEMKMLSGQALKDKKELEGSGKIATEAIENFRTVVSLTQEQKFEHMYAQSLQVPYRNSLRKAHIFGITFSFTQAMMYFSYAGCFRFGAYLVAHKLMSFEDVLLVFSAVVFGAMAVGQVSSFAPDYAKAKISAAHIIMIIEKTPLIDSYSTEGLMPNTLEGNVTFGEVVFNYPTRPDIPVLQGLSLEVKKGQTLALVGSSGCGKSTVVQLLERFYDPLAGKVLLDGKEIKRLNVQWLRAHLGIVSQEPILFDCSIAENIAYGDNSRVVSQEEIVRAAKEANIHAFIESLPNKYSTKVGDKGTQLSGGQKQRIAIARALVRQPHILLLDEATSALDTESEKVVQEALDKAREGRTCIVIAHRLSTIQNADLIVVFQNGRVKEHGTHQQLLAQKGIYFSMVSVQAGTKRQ
# L major viab – reduces viability of Leishmania major promastigotes | actives 9% (n = 200,000) | inhibition, % at 10 µM | AID 1063 | resazurin fluorescence viability;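 note: promastigotes grown with compound for 44 hours at 28 °C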
# A number is an active result; n = inactive; x = not tested or not shown. Cut-off read from the data, not from the text of the source, unless noted: active = inhibition above about 50%; inactive = the rest.
SMILES,GSH bead fluor,ABCG2 inh,Avidin fluor,PKD1 inh,ABCB1 block,L major viab
CCOC(=O)C1=C(C)NC(SC)=NC1c1ccc(OC)cc1 (centres undefined),111,n,n,n,n,n
CC1CCCCC1n1c(-c2cccnc2)n[nH]c1=S (centres undefined),n,n,n,n,n,n
CCCCOC(=O)Cn1c(=O)c2c(nc(Br)n2Cc2ccccc2)n(C)c1=O,n,n,n,n,n,n
CCOC(=O)C(C(=O)Nc1ccc(C)cc1)C1CCCCC1 (centres undefined),n,n,n,n,n,n
CC(C)[C@H](NC(=O)[C@H](CCCN=C(N)N)NC(=O)NC(Cc1ccccc1)C(=O)O)C(=O)NC(C=O)CCCN=C(N)N (some centres undefined),n,n,n,n,n,82
O=C(NCc1ccco1)c1cc([N+](=O)[O-])ccc1Cl,n,n,n,n,n,n
CCOC(=O)c1c(C)[nH]c(C(=O)OCC(=O)NC2CCS(=O)(=O)C2)c1C (centres undefined),n,n,n,n,n,n
CN(c1ccccc1)S(=O)(=O)c1ccc(C(=O)Nc2nccs2)cc1,n,n,n,n,n,n
Cc1cc2nc(CCN(Cc3cccnc3)C(=S)Nc3ccccc3)[nH]c2cc1C,n,n,n,n,n,91
CCOC(=O)CCn1nc(-c2ccc(Cl)cc2)cc1N,n,n,48,n,n,n
CCC(C)NCCOCCOc1ccc(Cl)c(C)c1C (centres undefined),n,n,n,n,n,98
COc1cc(/C=C/C(=O)c2ccc(O)cc2)ccc1OCC#N,n,n,n,n,n,98.5
O=C(COc1ccccc1)N1CCN=C1SCc1cccnc1,n,n,n,n,n,65.2
COc1ccc(CN2CCSCC2)cc1C,n,n,n,n,n,78
Cc1ccc(NC(=O)CSc2nc3ccccc3c(=O)n2CCCC(=O)N2CCCC2)cc1,n,x,n,n,x,n
CCCC(=O)Nc1nc(C)c(-c2csc(Nc3cc(OC)ccc3OC)n2)s1,n,n,80,n,n,n
CCN(C(=O)CSc1nc2cc(Cl)ccc2c(=O)n1Cc1ccco1)C1CCS(=O)(=O)C1 (centres undefined),n,n,n,n,n,n
COC(=O)c1ccccc1NC(=O)N1c2ccccc2Sc2ccccc21,n,x,n,n,x,89.9
COCCSc1nnc(NC(=O)Cc2ccc(OC)cc2)s1,n,n,n,n,n,n
Cc1ccc2nc(Cl)c(C3CC(c4cccs4)=NN3C(=O)CCC(=O)O)cc2c1 (centres undefined),n,n,n,n,n,n
CCCCCC(=O)Nc1nc(C)c(-c2csc(Nc3cc(Cl)ccc3OC)n2)s1,n,n,n,n,n,62.0
CCOC(=O)c1cc2c(=O)n3cccc(C)c3nc2n(C)c1=N,n,n,n,n,n,98
Cc1cc(C)cc(N(CCC(=O)Nc2nnc(C)s2)S(=O)(=O)c2ccc(Cl)cc2)c1,n,n,n,n,n,93
CC(C)(C)c1ccccc1OCCCCCn1ccnc1,n,n,n,n,n,95
CCOC(=O)c1cc2c(=O)n3cccc(C)c3nc2n(Cc2ccco2)c1=NC(=O)c1cccnc1,n,n,n,n,n,86
SMILES,GSH bead fluor,ABCG2 inh,Avidin fluor,PKD1 inh,ABCB1 block,L major viab
O=C(C1CCN(S(=O)(=O)c2cccc3cccnc23)CC1)N1CCN(c2ccc(Cl)cc2)CC1,n,n,n,n,n,52
COc1ccc(S(=O)(=O)N2C(=O)/C(=C3\SC(N)=NC3=O)c3ccccc32)cc1,x,x,n,x,x,x
Cc1ccc(C(=O)N2CCN3C(=O)c4ccccc4C23c2ccc(Cl)cc2)cc1 (centres undefined),n,n,n,n,n,93.8
Clc1ccc(-c2noc(CN3CCOCC3)n2)cc1,x,x,n,x,x,x
CCCS(=O)(=O)c1nc(S(=O)(=O)c2ccc(C)cc2)c(NCc2ccc3c(c2)OCO3)s1,n,n,n,n,n,62
COCCNc1nc2sc3c(c2c(=O)n1Cc1ccco1)CCCCC3,n,n,n,n,n,n
CCCC(=O)Nc1cccc(S(=O)(=O)N(C)c2ccccc2)c1,n,n,n,n,n,67.4
CN(NC(=O)/C=C/C(=O)O)c1ncc(C(F)(F)F)cc1Cl,n,n,n,n,n,n
O=C(NCCOc1nc(N2CCCCC2)nc(N2CCCCC2)n1)Nc1ccccc1,n,n,n,n,n,n
CCCCN1CCc2c1nc1ccc(Br)cc1c2N,n,n,n,n,n,101
CCC(=O)c1ccccc1OCCN1CCN(CC)CC1,n,n,n,n,n,n
COc1cc(CC(=O)Nc2ccc3c(c2)CCC3)cc(OC)c1OC,n,n,n,n,n,89
CCS(=O)(=O)c1nc(S(=O)(=O)c2ccc(Cl)cc2)c(N2CCc3ccccc3C2)s1,n,n,n,n,n,50.7
CCC1(C)Cc2ccccc2C(=S)N1 (centres undefined),n,n,n,n,n,n
C1CCN(Cc2nnnn2CC2CCCO2)CC1 (centres undefined),n,n,n,n,n,n
CC(C)(C)S(=O)(=O)c1nc2ccccc2s1,n,n,n,n,n,n
COc1ccc(CCNC(=O)c2ccc(CNc3nc(=S)[nH]c4ccccc34)cc2)cc1OC,n,n,n,n,n,n
CCOP(=O)(OCC)C(Nc1cccc(C(F)(F)F)c1)c1ccc(Br)cc1 (centres undefined),n,n,n,n,n,99
O=C(Cn1nnc(-c2cccs2)n1)Nc1ccccc1C(F)(F)F,n,n,n,n,n,n
N#Cc1ncc(-c2ccc3c(c2)OCCOCCOCCOCCOCCO3)nc1C#N,n,n,n,n,n,95.5
COc1ccc(CCN2C(=O)CSC2=Nc2ccc(C(C)C)cc2)cc1OC,x,x,n,x,x,x
CC(=O)N1CCCc2cc(S(=O)(=O)N3CCc4ccccc4C3)ccc21,n,n,n,n,n,98.5
CCOC(=O)C1(Cc2ccc(Cl)cc2)CCN(C(=O)CCc2ccncc2)CC1,n,n,n,n,n,n
COCCCNC(=O)Cn1c(=O)n(CCCCCC(=O)Nc2ccccc2)c(=O)c2sccc21,n,n,n,n,n,50.2
Cc1ncoc1C(=O)Nc1ccc(Oc2ccccc2)cc1,n,n,n,n,n,n
